Measurements collected from several papers.
Lines come from different studies, so protocols differ.
Target: MAP kinase-activated protein kinase 2 (MAPKAPK2, Homo sapiens, UniProt P49137)

observed	action	technique	concentration	measurement	value	Compound
enzyme activity	inhibitor		10 µM	inhibition	15%	CCN(CC)CCNC(=O)c1c(C)[nH]c(/C=C2\C(=O)Nc3ccc(F)cc32)c1C
enzyme activity	inhibitor		10 µM	remaining activity	96%	Nc1nc(NC2CCCCC2)sc1C(=O)c1ccccc1
enzyme activity	inhibitor		5 µM	remaining activity	99.8%	O=C(Nc1cnn(-c2csc(C(=O)NC3COC3)c2)c1)Nc1c(F)cccc1Cl
enzyme activity	inhibitor	radiometric	10 µM	remaining activity	104%	COc1cc(Nc2cnc(C#N)c(O[C@H](C)CN(C)C)n2)ncc1-c1cnn(C)c1
enzyme activity	inhibitor		1 µM	inhibition	4%	COc1cc2ncnc(Nc3ccc(Oc4ccccc4)cc3C)c2cc1OC
enzyme activity	inhibitor		10 µM	remaining activity	86%	CCN(CC)c1ccc(C2=NNC(=O)CC2C)cc1[N+](=O)[O-] (stereo not shown)
cell-free assay		competition with immobilised ligand	1 µM	remaining binding	100%	CCS(=O)(=O)c1cc2cc(C[C@](O)(CC(C)(C)c3ccc(F)cc3C(N)=O)C(F)(F)F)[nH]c2cn1
enzyme activity	inhibitor	FRET	1 µM	inhibition	-2%	CN(C)C1CCN(CC#Cc2nn(C3CCCC3)c3nc(NCc4ccccc4)ncc23)C1 (stereo not shown)
cell-free assay		competition with immobilised ligand	0.1 µM	remaining binding	100%	Cn1cc(Cl)c2c(Oc3c(F)cc(Nc4cc(Cl)nc(N)n4)cc3F)ccnc21
enzyme activity	inhibitor		0.1 µM	activity vs control	95%	Cc1cc(NC(=O)c2cccc3cc(-c4cccc5[nH]nc(N)c45)ccc23)ccc1F
enzyme activity	inhibitor	radiometric	5 µM	activity vs control	96%	FC(F)(F)Oc1cccc(-c2cnc3ccc(-c4ccncc4)nn23)c1
cell-free assay			0.5 µM	remaining signal	98.8%	Clc1ccc(Nc2nnc(Cc3ccncc3)c3ccccc23)cc1
cell-free assay	inhibitor		20 µM	remaining signal	86%	Nc1ncnc2occ(-c3ccc(NC(=O)Nc4cc(C(F)(F)F)ccc4F)cc3)c12
enzyme activity	inhibitor		10 µM	inhibition	11%	Cc1ccc(Nc2nccc(N(C)c3ccc4c(C)n(C)nc4c3)n2)cc1S(N)(=O)=O
cell-free assay			0.5 µM	remaining signal	83.4%	N#CCCc1ccc2c(c1)-c1[nH]c3ccc([N+](=O)[O-])cc3c1CC(=O)N2
enzyme activity	inhibitor		1 µM	inhibition	4%	C=CC(=O)Nc1cc(Nc2nccc(Nc3cc(Cl)c(F)cc3C(C)(C)O)n2)c(OC)cc1N1CC[C@@H](N(C)C)C1
enzyme activity	inhibitor		10 µM	inhibition	11%	CNc1cccc2cc(C(=O)Nc3ccc(C(=O)O)cc3)c(=O)[nH]c12

observed	action	technique	concentration	measurement	value	Compound
cell-free assay		competition with immobilised ligand	0.1 µM	remaining binding	100%	C[C@H](c1ccnc(Nc2nc3ccc(-c4cc(N(C)C)ncn4)cc3[nH]2)c1)N1CCN(C(=O)CC(F)(F)F)CC1
enzyme activity	inhibitor		0.3 µM	inhibition	4%	CNC(=O)c1cc(Oc2ccc(NC(=O)Nc3ccc(Cl)c(C(F)(F)F)c3)cc2)ccn1
cell-free assay			0.5 µM	remaining signal	95.7%	O=C1NC(=O)c2cc(Nc3ccc(F)cc3)c(Nc3ccc(F)cc3)cc21
cell-free assay		competition with immobilised ligand	1 µM	remaining binding	100%	C[C@H](NC(=O)c1cnc2n1[C@](C)(Cc1ccc(C#N)cc1)C(=O)N2c1cc(Cl)c(F)c(Cl)c1)C(=O)NC1(c2ccccn2)CC1
enzyme activity	inhibitor		1 µM	remaining activity	105%	CC(C)(O)[C@H]1CC[C@H](Nc2ccc3ncc(-c4cccc(C(F)(F)F)c4)n3n2)CC1
enzyme activity	inhibitor		10 µM	remaining activity	99%	Cn1c(=O)n(-c2ccc(C(C)(C)C#N)cc2)c2c3cc(-c4cnc5ccccc5c4)ccc3ncc21
cell-free assay		competition with immobilised ligand	1 µM	remaining binding	97%	Cc1noc([C@H]2C[C@@H](c3ccc(C(F)(F)F)cc3)CN(C(=O)N3CCS(=O)(=O)C3)C2)n1
enzyme activity	inhibitor		10 µM	remaining activity	91%	FC(F)c1nc2ccccc2n1-c1nc(N2CCOCC2)nc(N2CCOCC2)n1
enzyme activity	inhibitor		0.1 µM	inhibition	-0.7%	CC/C(=N\NC(=O)NCc1cccc(O)c1)c1ccc(O)c(C)c1O
enzyme activity	inhibitor		10 µM	inhibition	1%	CS(=O)(=O)Nc1cccc(-c2csc(NC(=O)CSc3nc4nccnc4c(=O)n3CCc3ccccc3)n2)c1
enzyme activity	inhibitor		1 µM	inhibition	< 10%	CCCS(=O)(=O)Nc1ccc(F)c(C(=O)c2c[nH]c3ncc(-c4ccc(Cl)cc4)cc23)c1F
cell-free assay		competition with immobilised ligand	0.1 µM	remaining binding	55%	Cn1nc(C(=O)NCc2ccc(C(=O)O)cc2)cc1-c1ccc2[nH]ccc2c1
enzyme activity	inhibitor		1 µM	activity vs control	103%	CC(C)c1ccc(NC(=O)c2cccs2)c(-c2nc3ccccc3[nH]c2=O)c1
binding		competition with immobilised ligand	1 µM	remaining binding	100%	c1ccc(N2CCN(Cc3nc4ccccc4[nH]3)CC2)nc1
enzyme activity	inhibitor	radiometric	1 µM	remaining activity	69%	CC(C)(C)c1nc(-c2cccc(NS(=O)(=O)c3c(F)cccc3F)c2F)c(-c2ccnc(N)n2)s1
cell-free assay		competition with immobilised ligand	1 µM	remaining binding	97%	Cc1c(NC(=O)c2cc(C(N)=O)nc3cc(F)ccc23)c(C(F)(F)F)nn1Cc1ccc(C#N)cc1
enzyme activity	inhibitor		5 µM	remaining activity	97.1%	O=C(Nc1cnn(-c2csc(C(=O)NC3COC3)c2)c1)Nc1ccccc1Cl
